Laboratory results as given in ChEMBL document CHEMBL1817654, “Synthesis and protective effects of aralkyl alcoholic 2-acetamido-2-deoxy-β-D-pyranosides on hypoglycemia and serum limitation induced apoptosis in PC12 cell” (2011).
Calls of active or inactive are those of the source. No cut-off for these calls is given here.

Tests used:
PC-12 [1] = experiment: Neuroprotective activity in rat differentiated PC12 cells assessed protection against hypoglycemia and serum limitation-induced decrease in cell viability at 40 uM after 24 hrs by MTT assay; type: functional
Procedure, shortened: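 NGF-differentiated PC12 cells (50 ng/ml every other day, 6 days) pretreated with 8, 40 or 200 µM for 24 h. Insult: 24 h in glucose-free DMEM with 1% horse serum and 1% FBS, compound kept. MTT added to 0.5 mg/ml for 4 h at 37 °C, formazan dissolved in 20% SDS, absorbance read at 570 nm. Viability given as % of unstressed control. Three independent experiments, each in triplicate.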

PC-12 [2] = experiment: Neuroprotective activity in rat differentiated PC12 cells assessed reduction of hypoglycemia and serum limitation-induced caspase 3 activity at 40 uM after 24 hrs by colorimetric assay relative to control; type: functional
Procedure, shortened: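 Treatment: NGF-differentiated PC12 cells preincubated 24 h, then 24 h of hypoglycemia and serum limitation. Lysates spun at 12,000 g for 10 min, protein measured by Bradford. Lysate incubated with reaction buffer and Ac-DEVD-pNA (10 µl of a 2 mM stock) for 4 h at 37 °C. pNA release read at 405 nm, expressed as % of control.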

PC-12 [3] = experiment: Neuroprotective activity in rat differentiated PC12 cells assessed protection against hypoglycemia and serum limitation-induced early stage of apoptosis at 40 uM after 24 hrs using annexin V/propidium iodide double staining by flow cytometry; type: functional
Procedure, shortened: (§1)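 Differentiated PC12 cells pretreated 24 h, then 24 h of glucose-free DMEM with 1% horse and 1% fetal serum. Harvested cells resuspended at 1 × 10⁶/ml in binding buffer (10 mM HEPES, 140 mM NaCl, 2.5 mM CaCl₂). FITC-annexin V and PI added, 15 min in the dark at room temperature, analysed by flow cytometry within 1 h. Three independent experiments in triplicate.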

PC-12 [4] = experiment: Neuroprotective activity in rat differentiated PC12 cells assessed protection against hypoglycemia and serum limitation-induced apoptosis at 40 uM after 24 hrs by Hoechst 33342 staining analysis; type: functional
Procedure, shortened: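 PC12 cells kept in high-glucose DMEM with 10% horse serum and 5% FBS, differentiated with NGF (50 ng/ml) every other day for 6 days. Pretreated 24 h, then glucose-free DMEM with 1% horse and 1% fetal serum for 24 h with compound kept. Cells fixed in 4% paraformaldehyde, stained with Hoechst 33342 (5 µg/ml, 37 °C, 10 min). Condensed or fragmented nuclei counted under UV fluorescence as a fraction of total cells. Three independent experiments in triplicate.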

PC-12 [5] = experiment: Neuroprotective activity in rat differentiated PC12 cells assessed reversal of hypoglycemia and serum limitation-induced mitochondrial membrane potential at 40 uM after 24 hrs using Rhodamine dye by confocal microscopic analysis; type: functional
Procedure, shortened: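 Differentiated PC12 cells given 24 h pretreatment, then 24 h in glucose-free DMEM with 1% horse serum and 1% FBS. Rhodamine 123 added to 2 µM final for 30 min at 37 °C. Cells fixed in 4% paraformaldehyde and imaged by confocal microscopy (ex 488, em 530 nm, ×400). Fluorescence intensity given as % of control. Three independent experiments in triplicate.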

PC-12 [6] = experiment: Neuroprotective activity in rat differentiated PC12 cells assessed protection against hypoglycemia and serum limitation-induced late stage of apoptosis at 40 uM after 24 hrs using annexin V/propidium iodide double staining by flow cytometry; type: functional, cell-based; procedure, shortened: as §1

| SMILES | Activity (PC-12 [1]) | fold change (FC) (PC-12 [2]) | Activity (PC-12 [3]) [%] | Activity (PC-12 [4]) [%] | Activity (PC-12 [5]) [%] | Activity (PC-12 [6]) |
| --- | --- | --- | --- | --- | --- | --- |
| COc1cc(CO[C@@H]2O[C@H](CO)[C@@H](O)[C@H](O)[C@H]2NC(C)=O)cc(OC)c1 | Active |  |  |  |  |  |
| CC(=O)N[C@H]1[C@H](OCc2ccccc2)O[C@H](CO)[C@@H](O)[C@@H]1O | inactive |  |  |  |  |  |
| CC(=O)N[C@H]1[C@H](OCCc2ccccc2)O[C@H](CO)[C@@H](O)[C@@H]1O | inactive |  |  |  |  |  |
| CC(=O)N[C@H]1[C@H](OCCc2ccc(O)cc2)O[C@H](CO)[C@@H](O)[C@@H]1O | 65.36% |  |  |  |  |  |
| COc1cc(CCCO[C@@H]2O[C@H](CO)[C@@H](O)[C@H](O)[C@H]2NC(C)=O)ccc1O | 62.38% |  |  |  |  |  |
| COc1ccc(CCO[C@@H]2O[C@H](CO)[C@@H](O)[C@H](O)[C@H]2NC(C)=O)cc1 | 86.62% | 1.55 | 11.21 | 5.9 | 82.86 | inactive |
| CC(=O)N[C@H]1[C@H](OCCCc2ccc(O)cc2)O[C@H](CO)[C@@H](O)[C@@H]1O | Active |  |  |  |  |  |
| CC(=O)N[C@H]1[C@H](OCc2ccc(O)cc2)O[C@H](CO)[C@@H](O)[C@@H]1O | 60.65% |  |  |  |  |  |
| CC(=O)N[C@H]1[C@H](OCc2cccc(O)c2)O[C@H](CO)[C@@H](O)[C@@H]1O | Active |  |  |  |  |  |
| COc1cc(CO[C@@H]2O[C@H](CO)[C@@H](O)[C@H](O)[C@H]2NC(C)=O)ccc1O | 65.9% |  |  |  |  |  |
| OC[C@H]1O[C@@H](OCCc2ccc(O)cc2)[C@H](O)[C@@H](O)[C@@H]1O [SALIDROSIDE] | 65.62% | 1.97 | 17.56 | 8.31 | 71.43 | inactive |
| COc1ccc(CCCO[C@@H]2O[C@H](CO)[C@@H](O)[C@H](O)[C@H]2NC(C)=O)cc1 | 80.41% | 1.69 | 15.51 | 7.12 | 79.05 | inactive |
